Data on 13 compounds can be found in ChEMBL document CHEMBL1157540, “2-Arylthiomorpholine derivatives as potent and selective monoamine oxidase B inhibitors” (Bioorg Med Chem, 2010).

pKi: −log10 of the molar value.

Assay [1] deals with T1, Amine oxidase [flavin-containing] A (Rattus norvegicus, UniProt P21396).
T1 sequence (P21396 whole entry): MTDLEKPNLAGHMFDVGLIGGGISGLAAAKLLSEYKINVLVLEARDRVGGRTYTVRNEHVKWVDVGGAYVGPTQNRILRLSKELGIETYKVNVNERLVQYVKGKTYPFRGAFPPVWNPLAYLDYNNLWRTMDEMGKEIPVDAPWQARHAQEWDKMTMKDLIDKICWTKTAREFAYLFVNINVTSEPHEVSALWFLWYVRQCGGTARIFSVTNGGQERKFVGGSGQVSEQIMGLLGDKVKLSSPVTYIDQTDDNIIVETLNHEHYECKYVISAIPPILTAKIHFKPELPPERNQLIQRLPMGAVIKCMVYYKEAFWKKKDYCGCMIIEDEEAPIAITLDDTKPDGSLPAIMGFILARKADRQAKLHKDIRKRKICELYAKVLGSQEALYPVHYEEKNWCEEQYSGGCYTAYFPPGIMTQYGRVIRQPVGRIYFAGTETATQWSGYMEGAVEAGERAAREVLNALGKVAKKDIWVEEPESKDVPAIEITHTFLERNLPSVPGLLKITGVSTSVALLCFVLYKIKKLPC
As to the kind of experiment: Inhibition of MAOA in rat brain mitochondrial suspension. The class given is tissue-based. The procedure, abridged: (§1)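 Rat brain mitochondria; MAO-A substrate 5-HT, MAO-B substrate DMAPEA; metabolites measured by HPLC with electrochemical detection. Percent inhibition relative to enzyme treated alike without inhibitor; IC50 from inhibition vs –log concentration (mean ± SD, at least two independent experiments, each in triplicate). Ki by Cheng–Prusoff with Km 100 μM (5-HT, MAO-A) and 5 μM (DMAPEA, MAO-B).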

In assay [2] the target is T2, Amine oxidase [flavin-containing] B (Homo sapiens, UniProt P27338).
T2 sequence (P27338 whole entry): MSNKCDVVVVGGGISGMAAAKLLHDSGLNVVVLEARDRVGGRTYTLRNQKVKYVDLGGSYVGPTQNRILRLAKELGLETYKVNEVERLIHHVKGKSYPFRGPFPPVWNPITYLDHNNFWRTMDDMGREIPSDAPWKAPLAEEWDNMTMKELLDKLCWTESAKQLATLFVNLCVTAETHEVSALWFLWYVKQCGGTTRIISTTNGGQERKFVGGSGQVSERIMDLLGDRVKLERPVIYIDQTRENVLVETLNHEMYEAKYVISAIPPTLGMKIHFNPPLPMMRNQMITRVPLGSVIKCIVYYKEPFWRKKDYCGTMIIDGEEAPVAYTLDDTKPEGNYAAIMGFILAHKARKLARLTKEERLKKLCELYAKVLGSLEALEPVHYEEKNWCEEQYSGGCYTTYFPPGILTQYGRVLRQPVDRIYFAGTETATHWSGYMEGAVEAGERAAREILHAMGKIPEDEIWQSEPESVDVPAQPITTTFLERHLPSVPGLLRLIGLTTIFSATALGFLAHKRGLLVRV
As to the kind of experiment: Inhibition of human recombinant MAOB by spectrophotometrically. The essentials: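 Purified human recombinant MAO-B; benzylamine substrate in 50 mM Hepes pH 7.5 with 0.5% (w/v) reduced Triton X-100 at 25 °C. Benzaldehyde formation monitored at 250 nm. Ki from full kinetic determinations (initial velocities at varied inhibitor levels; Lineweaver–Burk analysis).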

In assay [3] the target is T3, Amine oxidase [flavin-containing] B (Rattus norvegicus, UniProt P19643).
T3 sequence (P19643 whole entry): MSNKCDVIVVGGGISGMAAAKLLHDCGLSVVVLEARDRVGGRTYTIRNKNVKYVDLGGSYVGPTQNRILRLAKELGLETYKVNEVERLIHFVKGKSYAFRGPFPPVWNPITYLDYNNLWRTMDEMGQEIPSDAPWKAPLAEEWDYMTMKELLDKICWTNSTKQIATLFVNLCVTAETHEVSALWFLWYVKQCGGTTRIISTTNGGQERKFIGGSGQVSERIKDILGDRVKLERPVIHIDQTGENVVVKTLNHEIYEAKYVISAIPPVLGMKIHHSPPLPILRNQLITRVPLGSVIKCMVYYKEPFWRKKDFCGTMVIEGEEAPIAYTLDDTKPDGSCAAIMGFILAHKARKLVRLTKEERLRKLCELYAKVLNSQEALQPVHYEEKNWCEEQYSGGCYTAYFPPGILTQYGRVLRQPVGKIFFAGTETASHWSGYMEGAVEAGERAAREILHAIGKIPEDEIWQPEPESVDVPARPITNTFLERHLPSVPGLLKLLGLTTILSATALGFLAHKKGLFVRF
As to the kind of experiment: Inhibition of MAOB in rat brain mitochondrial suspension. In kind it is tissue-based. The essentials: as §1

The species entered for another assay is Homo sapiens. In words: Selectivity ratio of Ki for human MAOA to Ki for human MAOB.
The target in assay [4] is T4, Amine oxidase [flavin-containing] A (Homo sapiens, UniProt P21397).
T4 sequence (P21397 whole entry): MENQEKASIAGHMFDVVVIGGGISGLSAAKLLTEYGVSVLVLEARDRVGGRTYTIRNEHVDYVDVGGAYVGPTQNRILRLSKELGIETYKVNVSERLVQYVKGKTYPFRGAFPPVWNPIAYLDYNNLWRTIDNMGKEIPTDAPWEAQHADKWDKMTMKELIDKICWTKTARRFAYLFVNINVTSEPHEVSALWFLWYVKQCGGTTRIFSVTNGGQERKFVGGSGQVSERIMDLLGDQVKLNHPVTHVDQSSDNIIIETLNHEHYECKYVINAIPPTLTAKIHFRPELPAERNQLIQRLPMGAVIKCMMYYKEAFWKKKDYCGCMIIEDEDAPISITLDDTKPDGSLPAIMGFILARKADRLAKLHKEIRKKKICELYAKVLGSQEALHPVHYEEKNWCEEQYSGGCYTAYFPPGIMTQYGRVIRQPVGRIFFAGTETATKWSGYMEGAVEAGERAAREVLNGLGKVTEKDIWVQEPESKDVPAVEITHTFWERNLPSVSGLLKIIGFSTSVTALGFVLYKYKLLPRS
As to the kind of experiment: Inhibition of human recombinant MAOA by spectrophotometrically. The essentials: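 Purified human recombinant MAO-A; initial oxidation rates read spectrophotometrically at 30 °C in 50 mM potassium phosphate pH 7.4 with 0.05% Triton X-100. Kynuramine 0.1–0.9 mM at six inhibitor concentrations spanning 10-fold; product followed at 314 nm. Ki taken directly from full kinetic analysis; errors from a single kinetic analysis.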

For another assay, the species on record is Rattus norvegicus. In words: Selectivity ratio of Ki for rat MAOA to Ki for rat MAOB. The procedure, abridged:
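Ki(rMAO-A)/Ki(rMAO-B), each from rat brain mitochondrial IC50 by Cheng–Prusoff (5-HT for MAO-A, Km 100 μM; DMAPEA for MAO-B, Km 5 μM; HPLC-electrochemical detection).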

With `O=C1CSC(c2ccc(OCc3ccccc3)cc2)CN1` (racemic), the pKi was 4.56 in assay [1], 7.32 in assay [2], 7.13 in assay [3] and under 4.00 in assay [4]. The Ratio Ki is over 2000 in the assay filed under Homo sapiens and 373 in the assay listed under Rattus norvegicus.

Regarding `COc1ccc(C2CNC(=O)CS2)cc1` (racemic), the pKi is 5.03 in assay [1], under 4.00 in assay [2], 4.87 in assay [3] and under 4.00 in assay [4]. For the same compound, the Ratio Ki in the assay filed under Rattus norvegicus amounted to 0.68.

`CCCOc1ccc(C2CNC(=O)CS2)cc1` (racemic): the pKi in assay [1] was 5.06; in assay [2], 5.62; in assay [3] it was 5.83; in assay [4], 4.40. The results for the Ratio Ki in the assay filed under Homo sapiens and in the assay listed under Rattus norvegicus were 16.7 and 6, respectively.

With `CCCOc1ccc(C2CNCCS2)cc1` (racemic), the pKi was 5.43 in assay [1], 6.89 in assay [2], 6.01 in assay [3] and 5.18 in assay [4]. For the same compound, the Ratio Ki came out at 51 in the assay filed under Homo sapiens and 4 in the assay listed under Rattus norvegicus.

`c1ccc(COc2ccc(C3CNCCS3)cc2)cc1` (racemic): the negative-log Ki (pKi) in assay [1] was 4.72; in assay [2], 7.42; in assay [3], 6.89; in assay [4], under 4.00. Further, the Ratio Ki in the assay listed under Homo sapiens was over 2600; in the assay listed under Rattus norvegicus, 146.

In the case of `CCCCOc1ccc(C2CNCCS2)cc1` (racemic), the pKi in assay [1] was 4.85; in assay [2] it was 7.17; in assay [3], 6.57; in assay [4], 5.60. The Ratio Ki in the assay listed under Homo sapiens was 37; in the assay listed under Rattus norvegicus it was 52.

Consider `O=C1CSC(c2ccccc2)CN1` (racemic), for which the pKi was 5.04 in assay [1], under 4.00 in assay [2], 5.02 in assay [3] and under 4.00 in assay [4]. In addition, the Ratio Ki in the assay filed under Rattus norvegicus stood at 1.

As to `C[C@H](N)Cc1ccccc1` [DEXTROAMPHETAMINE], the pKi was 4.91 in assay [1], 3.55 in assay [2], under 4.00 in assay [3] and 4.84 in assay [4]. The Ratio Ki in the assay filed under Homo sapiens was 0.05; in the assay listed under Rattus norvegicus, over 0.12.

As to `CCOc1ccc(C2CNCCS2)cc1` (racemic), the pKi in assay [1] was 5.66; in assay [2], 5.68; in assay [3], 5.66; in assay [4], 5.02. Also, the Ratio Ki in the assay filed under Homo sapiens turned out to be 5; in the assay filed under Rattus norvegicus, 1.

With `c1ccc(C2CNCCS2)cc1` (racemic), the pKi in assay [1] is 4.97; in assay [2] it was under 4.00; in assay [3] it was 5.65; in assay [4] it was under 4.00. Further, the Ratio Ki in the assay filed under Rattus norvegicus came to 5.

As for `CCOc1ccc(C2CNC(=O)CS2)cc1` (racemic), the pKi is 4.91 in assay [1], 4.77 in assay [2], 5.47 in assay [3] and 4.22 in assay [4]. Further, the Ratio Ki stood at 3.5 in the assay filed under Homo sapiens and 3.6 in the assay listed under Rattus norvegicus.

Turning to `CCCCOc1ccc(C2CNC(=O)CS2)cc1` (racemic), the pKi was 4.29 in assay [1], 6.34 in assay [2], 6.80 in assay [3] and 5.00 in assay [4]. In addition, the Ratio Ki was determined as 22 in the assay filed under Homo sapiens and 318 in the assay filed under Rattus norvegicus.

As to `COc1ccc(C2CNCCS2)cc1` (racemic), the pKi in assay [1] was 5.19; in assay [2], under 4.00; in assay [3], 5.41; in assay [4] it was 4.79. The Ratio Ki in the assay filed under Rattus norvegicus came to 1.7.
